Experimental data: article PMC6745485 (Heliyon, 2019)
Several values for one entry are separate records, joined by “and”; a condition that tells them apart may be missing. Identical values can stand only once. Entries after “also recorded” stand apart in the source; their conditions may differ.

Key:
[1] = target: T1, rat CAR (Rattus norvegicus, UniProt Q9QUS1); experiment: Rat CAR reporter gene assay in COS-1 cells; type: cell-based; details: for Agonistic activity REC20 CAR: concentration showing 20% of the agonistic activity of 30 μM artemisinin; for Agonistic activity REC20 CAR / Inverse agonistic activity RIC20 CAR: ±SD; for Inverse agonistic activity RIC20 CAR: concentration showing 80% of the activity of the vehicle control; for CAR agonistic activity (in words) / CAR inverse agonistic activity (in words): up to 30 μM
T1 sequence (Q9QUS1 1-358): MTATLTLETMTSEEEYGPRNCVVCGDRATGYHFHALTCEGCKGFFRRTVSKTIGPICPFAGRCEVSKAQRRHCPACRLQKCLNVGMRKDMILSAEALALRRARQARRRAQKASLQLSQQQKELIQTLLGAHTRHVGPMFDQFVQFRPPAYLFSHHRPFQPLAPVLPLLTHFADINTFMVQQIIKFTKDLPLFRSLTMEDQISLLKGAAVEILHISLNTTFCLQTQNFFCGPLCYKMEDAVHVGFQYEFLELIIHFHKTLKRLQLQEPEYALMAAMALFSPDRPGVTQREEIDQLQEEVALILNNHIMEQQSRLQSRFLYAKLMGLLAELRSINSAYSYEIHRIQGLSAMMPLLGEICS

[2] = target: T2, rat PXR (Rattus norvegicus, UniProt Q9R1A7); experiment: Rat PXR reporter gene assay in COS-1 cells; type: cell-based; details: for Agonistic activity REC20 PXR: concentration showing 20% of the agonistic activity of 1 μM PCN, ±SD; for PXR agonistic activity (in words): up to 30 μM
T2 sequence (Q9R1A7 1-431): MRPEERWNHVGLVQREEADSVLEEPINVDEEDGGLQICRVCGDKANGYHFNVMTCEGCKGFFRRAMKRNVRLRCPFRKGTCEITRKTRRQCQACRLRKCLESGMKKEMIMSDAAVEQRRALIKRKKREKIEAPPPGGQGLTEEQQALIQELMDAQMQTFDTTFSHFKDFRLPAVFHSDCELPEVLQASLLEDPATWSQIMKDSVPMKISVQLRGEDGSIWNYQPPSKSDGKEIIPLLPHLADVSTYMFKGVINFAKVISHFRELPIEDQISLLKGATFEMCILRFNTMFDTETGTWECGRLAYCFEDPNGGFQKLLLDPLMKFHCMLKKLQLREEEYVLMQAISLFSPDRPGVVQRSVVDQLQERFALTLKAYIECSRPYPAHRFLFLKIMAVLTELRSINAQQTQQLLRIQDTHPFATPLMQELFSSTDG
In short: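 COS-1 cells (1×10^4/well) co-transfected with rat PXR expression, reporter and Renilla control plasmids via jetPEI. After 24 h, test compound or 0.1% DMSO added in serum-free D-MEM for 24 h. Dual-luciferase read-out, firefly normalized to Renilla, fold vs vehicle. REC20: concentration reaching 20% of 1 μM PCN activity. Mean ± SD, ≥3 experiments in duplicate; Dunnett's test.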

[3] = target: T3, rat PPARα (Rattus norvegicus, UniProt P37230); experiment: Rat PPARα reporter gene assay in COS-1 cells; type: cell-based; details: for Agonistic activity REC20 PPARα: concentration showing 20% of the agonistic activity of 30 μM BZF, ±SD; for PPARα agonistic activity (in words): up to 30 μM
T3 sequence (P37230 1-468): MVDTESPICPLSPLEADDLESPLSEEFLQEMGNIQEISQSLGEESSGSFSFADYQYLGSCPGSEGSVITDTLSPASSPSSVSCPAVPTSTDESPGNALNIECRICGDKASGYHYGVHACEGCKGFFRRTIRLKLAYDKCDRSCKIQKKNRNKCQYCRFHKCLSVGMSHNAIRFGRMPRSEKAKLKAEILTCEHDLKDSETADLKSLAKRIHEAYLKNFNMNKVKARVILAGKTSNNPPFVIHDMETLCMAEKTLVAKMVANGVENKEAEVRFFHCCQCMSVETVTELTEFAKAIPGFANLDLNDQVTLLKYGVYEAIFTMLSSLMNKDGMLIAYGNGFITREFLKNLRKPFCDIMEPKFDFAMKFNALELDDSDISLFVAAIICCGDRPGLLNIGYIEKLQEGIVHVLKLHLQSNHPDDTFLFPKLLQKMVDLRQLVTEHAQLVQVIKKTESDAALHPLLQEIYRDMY

[4] = target: T2, rat PXR; type: cell-based; details: microsomes of PB- and MC-treated rats, NADPH, vs boiled microsomes
In short: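 Test compound (1 μmol) incubated 30 min at 37 °C in 0.1 M K,Na-phosphate pH 7.4. Mix held an NADPH-generating system and liver microsomes (60 mg protein) from male SD rats given PB 80 mg/kg i.p. plus MC 25 mg/kg p.o. daily for 3 d. Boiled microsomes were the control. Ethyl acetate extract went into DMSO and onto transfected COS-1 cells for 24 h. Normalized firefly/Renilla fold vs vehicle; n=3, t-test.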

[5] = test system: human CAR; details: ref Baldwin and Roling (2009); cited from earlier work
[6] = test system: mouse CAR; details: ref Baldwin and Roling (2009); cited from earlier work
[7] = target: T1, rat CAR; details: ref Omiecinski et al., 2011a; cited from earlier work

Row | Structure (SMILES) | Agonistic activity REC20 CAR [1] | Inverse agonistic activity RIC20 CAR [1] | CAR agonistic activity (in words) [1] | CAR inverse agonistic activity (in words) [1] | Agonistic activity REC20 PXR [2] | PXR agonistic activity (in words) [2] | Agonistic activity REC20 PPARα [3] | Change of PXR activity upon incubation with rat liver microsomes [4] | other results
1 | OCc1cccc(Oc2ccccc2)c1 [PBAlc, 3-phenoxybenzyl alcohol] | - ^c (No effect (REC20 > 30 μM)) | - ^c (No effect (REC20 > 30 μM)) | did not show CAR agonistic or inverse agonistic activity | did not show CAR agonistic or inverse agonistic activity | - ^c (No effect (REC20 > 30 μM)) | weak PXR agonistic activity | - ^c (No effect (REC20 > 30 μM)) | – | –
2 | CC(=O)[C@H]1[C@H](C#N)C[C@H]2[C@@H]3CC=C4C[C@@H](O)CC[C@]4(C)[C@H]3CC[C@@]21C [PCN, 5-Pregnen-3β-ol-20-one-16α-carbonitrile, reference compound] | – | – | – | – | 0.0887 ± 0.0118 µM | – | – | – | PXR luciferase activity, fold compared to DMSO-treated cells ([2]; 1 μM): 3.2 fold
3 | C[C@@H]1CC[C@H]2[C@@H](C)C(=O)O[C@@H]3O[C@@]4(C)CC[C@@H]1[C@]32OO4 [artemisinin, reference compound] | 2.53 ± 4.02 µM | – | – | – | – | – | – | – | CAR luciferase activity, fold ([1]; 30 μM): 1.9 fold
4 | CC1(C)[C@H](C(=O)OCc2cccc(Oc3ccccc3)c2)[C@@H]1C=C(Cl)Cl [cis-permethrin] | - ^c (No effect (REC20 > 30 μM)) | - ^c (No effect (REC20 > 30 μM)) | showed CAR agonistic activity at higher concentrations; also recorded: weak CAR agonistic activity | – | 0.329 ± 0.0472 µM | – | - ^c (No effect (REC20 > 30 μM)) | decreased | PXR activity, fold compared with the control ([2]; concentration range 1–30 μM): about 3 fold
5 | CC(C)=C[C@@H]1[C@@H](C(=O)OCc2coc(Cc3ccccc3)c2)C1(C)C [bioresmethrin] | - ^c (No effect (REC20 > 30 μM)) | - ^c (No effect (REC20 > 30 μM)) | – | showed CAR inverse agonistic activity | 1.92 ± 0.724 µM | relatively weak activities | - ^c (No effect (REC20 > 30 μM)) | slightly decreased | –
6 | CC1(C)C(C=C(Cl)Cl)C1C(=O)OC(C#N)c1cccc(Oc2ccccc2)c1 (stereo not drawn) [cypermethrin] | - ^c (No effect (REC20 > 30 μM)) | - ^c (No effect (REC20 > 30 μM)) | – | – | 0.468 ± 0.0267 µM | – | - ^c (No effect (REC20 > 30 μM)) | – | Human CAR agonistic activity [5]: agonists; Mouse CAR agonistic activity [6]: agonists; PXR activity, fold compared with the control ([2]; 1 μM or lower): about 2 fold; PXR activity, fold compared with the control ([2]; concentration range 1–30 μM): about 3 fold
7 | CC1(C)[C@H](C(=O)O[C@H](C#N)c2cccc(Oc3ccccc3)c2)[C@@H]1C=C(Br)Br [deltamethrin] | – | – | – | – | 0.156 ± 0.0216 µM | – | - ^c (No effect (REC20 > 30 μM)) | decreased | –
8 | CC1(C)[C@H](C=C(Cl)Cl)[C@H]1C(=O)OCc1cccc(Oc2ccccc2)c1 [trans-permethrin] | 4.19 µM and 4.19 ± 3.26 µM | - ^c (No effect (REC20 > 30 μM)) | showed CAR agonistic activity at higher concentrations; also recorded: weak CAR agonistic activity | – | 0.674 ± 0.0526 µM | – | - ^c (No effect (REC20 > 30 μM)) | decreased | PXR activity, fold compared with the control ([2]; 1 μM or lower): about 2 fold; PXR activity, fold compared with the control ([2]; concentration range 1–30 μM): about 3 fold
9 | CC(C)(Oc1ccc(CCNC(=O)c2ccc(Cl)cc2)cc1)C(=O)O [BZF, bezafibrate, reference compound] | – | – | – | – | – | – | 3.68 ± 0.0944 µM | – | PPARα luciferase activity, fold ([3]; 30 μM): 2.4 fold
10 | O=C(O)c1cccc(Oc2ccccc2)c1 [PBAcid, 3-phenoxybenzoic acid] | - ^c (No effect (REC20 > 30 μM)) | - ^c (No effect (REC20 > 30 μM)) | did not show CAR agonistic or inverse agonistic activity | did not show CAR agonistic or inverse agonistic activity | - ^c (No effect (REC20 > 30 μM)) | inactive | 26.8 µM and 26.8 ± 21.3 µM | – | PPARα agonistic activity (in words) [3]: dose-dependent agonistic activity; also recorded: more active PPARα agonists than the parent compounds
11 | C=CCC1=C(C)C(OC(=O)C2C(C=C(C)C)C2(C)C)CC1=O (stereo not drawn) [allethrin] | - ^c (No effect (REC20 > 30 μM)) | - ^c (No effect (REC20 > 30 μM)) | – | – | 0.668 ± 0.129 µM | – | - ^c (No effect (REC20 > 30 μM)) | slightly decreased | PXR activity, fold compared with the control ([2]; 1 μM or lower): about 2 fold; PXR activity, fold compared with the control ([2]; concentration range 1–30 μM): about 3 fold
12 | CC(C)=CC1C(C(=O)OCc2cccc(Oc3ccccc3)c2)C1(C)C (stereo not drawn) [phenothrin] | - ^c (No effect (REC20 > 30 μM)) | - ^c (No effect (REC20 > 30 μM)) | – | showed CAR inverse agonistic activity | 3.89 ± 1.03 µM | relatively weak activities | - ^c (No effect (REC20 > 30 μM)) | to the control level; also recorded: significantly decreased | –
13 | Clc1cnc(Oc2ccc(Oc3ncc(Cl)cc3Cl)cc2)c(Cl)c1 [TCPOBOP, 1,4-bis[2-(3,5-dichloropyridyloxy)]benzene] | – | – | – | – | – | – | – | – | Rat CAR activity [7]: inactive toward rat CAR
14 | Clc1ccc(-c2nc3sccn3c2C=NOCc2ccc(Cl)c(Cl)c2)cc1 [CITCO, 6-(4-chlorophenyl)imidazo[2,1-b][1,3]thiazole-5-carbaldehyde O-(3,4-dichlorobenzyl)oxime] | – | – | – | – | – | – | – | – | Rat CAR activity [7]: inactive toward rat CAR
15 | O=Cc1cccc(Oc2ccccc2)c1 [PBAld, 3-phenoxybenzaldehyde] | - ^c (No effect (REC20 > 30 μM)) | - ^c (No effect (REC20 > 30 μM)) | did not show CAR agonistic or inverse agonistic activity | did not show CAR agonistic or inverse agonistic activity | - ^c (No effect (REC20 > 30 μM)) | inactive | - ^c (No effect (REC20 > 30 μM)) | – | PPARα agonistic activity (in words) [3]: weak activity; also recorded: more active PPARα agonists than the parent compounds
